Test results taken from ChEMBL document CHEMBL2069280, “Synthesis and evaluation of sulfonylnitrophenylthiazoles (SNPTs) as thyroid hormone receptor-coactivator interaction inhibitors” (J Med Chem, 2012).

Assay: Permeability of compound by PAMPA at pH 7.4
Format: ADME
Outline: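 Parallel artificial membrane permeation assay at pH 7.4, read as permeability in 10^-6 cm/s. Mean of a single triplicate experiment.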

permeability	Papp (read-out: permeability)	SMILES
1030 ×10⁻⁶ cm/s	–	CN(Cc1cccc(F)c1)C(=O)c1cnc(-c2ccc(S(C)(=O)=O)c([N+](=O)[O-])c2)s1
271 ×10⁻⁶ cm/s	–	CN(Cc1cccc(F)c1)C(=O)c1sc(-c2ccc(S(C)(=O)=O)c([N+](=O)[O-])c2)nc1C(F)(F)F
280 ×10⁻⁶ cm/s	–	Cc1nc(-c2ccc(S(C)(=O)=O)c([N+](=O)[O-])c2)sc1C(=O)N1CCCCC1
167 ×10⁻⁶ cm/s	–	CS(=O)(=O)c1ccc(C(=O)OCC(=O)NC23CC4CC(CC(C4)C2)C3)cc1[N+](=O)[O-]
43 ×10⁻⁶ cm/s	–	CC1Cc2ccccc2N1C(=O)c1sc(-c2ccc(S(C)(=O)=O)c([N+](=O)[O-])c2)nc1C(F)(F)F (centres undefined)
912 ×10⁻⁶ cm/s	–	Cc1nc(-c2ccc(S(C)(=O)=O)c([N+](=O)[O-])c2)sc1C(=O)N1CCC(C)CC1
949 ×10⁻⁶ cm/s	–	CCc1nc(-c2ccc(S(C)(=O)=O)c([N+](=O)[O-])c2)sc1C(=O)N1CC2(C)CC1CC(C)(C)C2 (centres undefined)
–	702 ×10⁻⁶ cm/s	CC1CCN(C(=O)c2sc(-c3ccc(S(C)(=O)=O)c([N+](=O)[O-])c3)nc2C(F)(F)F)CC1
971 ×10⁻⁶ cm/s	–	CS(=O)(=O)c1ccc(-c2nc(-c3ccccc3)c(C(=O)N3CCCCC3)s2)cc1[N+](=O)[O-]
657 ×10⁻⁶ cm/s	–	CCc1nc(-c2ccc(S(C)(=O)=O)c([N+](=O)[O-])c2)sc1C(=O)N1CCCCC1
221 ×10⁻⁶ cm/s	–	CN(Cc1ccccc1F)C(=O)c1sc(-c2ccc(S(C)(=O)=O)c([N+](=O)[O-])c2)nc1C(F)(F)F
1620 ×10⁻⁶ cm/s	–	CCCN(C(=O)c1csc(-c2ccc(S(C)(=O)=O)c([N+](=O)[O-])c2)n1)c1ccccc1
1420 ×10⁻⁶ cm/s	–	Cc1nc(-c2ccc(S(C)(=O)=O)c([N+](=O)[O-])c2)sc1C(=O)N1CC2(C)CC1CC(C)(C)C2 (centres undefined)
8 ×10⁻⁶ cm/s	–	CC1(C)CC2CC(C)(CN2C(=O)c2sc(-c3ccc(S(C)(=O)=O)c([N+](=O)[O-])c3)nc2C(F)(F)F)C1 (centres undefined)
379 ×10⁻⁶ cm/s	–	CS(=O)(=O)c1ccc(-c2ncc(C(=O)NC34CC5CC(CC(C5)C3)C4)s2)cc1[N+](=O)[O-]
84 ×10⁻⁶ cm/s	–	CS(=O)(=O)c1ccc(-c2nc(C(F)(F)F)c(C(=O)N3CCc4ccccc4C3)s2)cc1[N+](=O)[O-]
1500 ×10⁻⁶ cm/s	–	CN(Cc1ccccc1)C(=O)c1sc(-c2ccc(S(C)(=O)=O)c([N+](=O)[O-])c2)nc1C(F)(F)F
791 ×10⁻⁶ cm/s	–	CS(=O)(=O)c1ccc(-c2nc(C(F)(F)F)c(C(=O)N3CCCCC3)s2)cc1[N+](=O)[O-]
287 ×10⁻⁶ cm/s	–	CS(=O)(=O)c1ccc(-c2ncc(C(=O)N3CCCCC3)s2)cc1[N+](=O)[O-]
